Bioassay records: PubChem BioAssay, several laboratories
WT yeast gro inh: growth inhibition of WT yeast, mitochondrial fusion screen. mitochondrial fusion phenotypic screen, WT strain. inhibition, % at 10 µM. 190,000 compounds, 2.1% hits. AID 1362; in the data active = inhibition above about 58%; tested in S. cerevisiae
RAM network inh: yeast RAM network inhibition; S. cerevisiae dse1pr::URA3 reporter, 5-FOA growth OD615, 2 d; analog-sensitive cbk1-as2 kinase mutant strain; 190,000 compounds, 1.8% hits; inhibition, % at 50 µM;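 active = inhibition above a set limit, 3 SD over mean compound inhibition, cut at about 8.4% in these data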;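 also: 0% = DMSO-only wells with no growth and 100% = 10 µM 1-NA-PP1 full growth; inhibition rescues growth on 5-FOA so higher OD means more RAM inhibition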
NPY-Y2 antag: NPY-Y2 (human) receptor antagonism. AID 793. inhibition, % at 2.7 µM. 140,000 compounds, 0.99% hits. NPY-Y2 expressing cells, antagonist mode; in the data active = inhibition above about 17%;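 also: 0% = vehicle with agonist challenge and 100% = reference antagonist with challenge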
NPY Y1 blocker: blocks the human neuropeptide Y Y1 receptor; P25929; HEK293-CNG Y1 cells, membrane potential fluorescence; NPY at EC95, then isoproterenol; inhibition, % at 3.6 µM; 200,000 compounds, 1% hits;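 active = inhibition above the campaign mean inhibition of all tested compounds plus 3 SD, cut at about 20% in these data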;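 also: 0% = DMSO wells given NPY plus isoproterenol and 100% = isoproterenol alone without NPY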
Target sequence (P25929 whole entry, looked up): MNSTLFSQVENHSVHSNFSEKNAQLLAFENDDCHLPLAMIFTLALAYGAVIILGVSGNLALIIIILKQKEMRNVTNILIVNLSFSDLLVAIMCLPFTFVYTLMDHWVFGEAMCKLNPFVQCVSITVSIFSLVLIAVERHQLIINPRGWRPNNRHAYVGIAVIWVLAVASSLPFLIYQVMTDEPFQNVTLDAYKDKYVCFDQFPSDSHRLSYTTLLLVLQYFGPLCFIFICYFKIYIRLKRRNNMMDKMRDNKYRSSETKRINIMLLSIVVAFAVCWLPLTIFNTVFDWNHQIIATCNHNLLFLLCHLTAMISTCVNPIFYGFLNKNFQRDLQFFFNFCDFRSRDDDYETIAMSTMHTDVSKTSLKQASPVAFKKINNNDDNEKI
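Material: Y1- and CNG-channel-expressing HEK293 cells / Probe or stimulus: NPY 25 nM then isoproterenol 1 µM plus Ro 20-1724 25 µM / Doses: 3.6 µM single dose, DMSO 0.4% / Schedule: compound incubation 1 h at room temperature, readout 45 min post-stimulation / Signal: membrane potential fluorescence / Benchmarks: isoproterenol-only wells as full block versus NPY-plus-isoproterenol wells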
NPY-Y2 PAM-ag: human NPY-Y2 potentiation or agonism, primary screen; P49146; cells expressing NPY-Y2, potentiator/agonist read-out; activation, % at 3.6 µM; 220,000 compounds, 0.45% hits; AID 1359; in the data active = activation above about 27%;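 also: cells stimulated with NPY near EC25 plus isoproterenol at EC100; 0% = vehicle plus submaximal agonist and 100% = vehicle plus saturating agonist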
NPY1 pot ag: human NPY-Y1 potentiation or agonism, primary screen. P25929. NPY-Y1 expressing cells, potentiator/agonist activation. 220,000 compounds, 0.37% hits. activation, % at 3.6 µM; in the data active = activation above about 33%, passing the limit was not always enough;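 also: cells stimulated with NPY at EC10 then isoproterenol at EC100; 0% = low agonist plus stimulus and 100% = saturating agonist plus stimulus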
* = called active by the depositor. This is a sample that favours compounds with a hit; in the whole collection about 4.9% have one here.

For Cc1c(Cl)cccc1NC(=S)N(Cc1cccs1)C1CCCC1 the results were WT yeast gro inh 67.0*, RAM network inh 1.1, NPY Y1 blocker 1.8, NPY-Y2 PAM-ag 5.2 and NPY1 pot ag -26.1.
Screening CCOC(=O)c1c(CN2CCN(CCO)CC2)n(C)c2cc(Br)c(OC)cc12 returned WT yeast gro inh 12.3, RAM network inh 0.3, NPY-Y2 antag 0.6, NPY Y1 blocker -10.5, NPY-Y2 PAM-ag -3.5 and NPY1 pot ag -14.5.
CCCn1c(SCC(=O)Nc2nc3ccccc3s2)nc2c1c(=O)n(C)c(=O)n2C was read as WT yeast gro inh 5.5, RAM network inh 2.2, NPY-Y2 antag -0.2, NPY Y1 blocker 2.5, NPY-Y2 PAM-ag 8.6 and NPY1 pot ag 6.5.
For CCOC(=O)Cc1csc(NC(=S)NC(=O)c2ccccc2Br)n1 the results were WT yeast gro inh 29.9, RAM network inh 8.6*, NPY-Y2 antag 2.7, NPY Y1 blocker 0.7, NPY-Y2 PAM-ag 0.2 and NPY1 pot ag -13.3.
Cc1c(Nc2scc(-c3ccccc3)[n+]2-c2ccccc2)c(=O)n(-c2ccccc2)n1C was read as WT yeast gro inh 35.0, RAM network inh 1.7, NPY Y1 blocker 4.9, NPY-Y2 PAM-ag 12.4 and NPY1 pot ag 21.7.
`O=C(CNS(=O)(=O)c1ccc(F)cc1)Nc1ccc(C(F)(F)F)cc1` gave WT yeast gro inh -8.7, RAM network inh 0.7, NPY-Y2 antag 2.8, NPY Y1 blocker -2.7, NPY-Y2 PAM-ag 12.7 and NPY1 pot ag 24.4.
Screening Clc1ccc2nc(SCc3nnc(-c4ccccc4)o3)[nH]c2c1 returned WT yeast gro inh 11.2, RAM network inh 2.5, NPY-Y2 antag 6.0, NPY Y1 blocker 10.1, NPY-Y2 PAM-ag -20.7 and NPY1 pot ag -25.6.
c1ccc(CC2CCN(c3ncnc4sccc34)CC2)cc1 was read as WT yeast gro inh 63.4*, RAM network inh 0.0, NPY Y1 blocker 14.9, NPY-Y2 PAM-ag 1.1 and NPY1 pot ag -52.0.
For COc1ccc(C2C(C)C3(O)CC(C#N)(C(=O)N3)C2(C#N)C#N)cc1 (configuration not stated) the results were NPY-Y2 PAM-ag -9.1 and NPY1 pot ag 6.0.
`Cc1ccc(C(=O)NC(=S)Nc2ccc(Oc3ccc(Cl)cc3)cc2)cc1` gave WT yeast gro inh 7.5, RAM network inh 6.4, NPY-Y2 antag 1.4, NPY Y1 blocker 1.5, NPY-Y2 PAM-ag 2.6 and NPY1 pot ag -10.2.
For CCOc1ccc2ncc(S(=O)(=O)c3ccccc3)c(N3CCN(c4ccc(OC)cc4)CC3)c2c1 the results were WT yeast gro inh 52.5, RAM network inh 2.6, NPY-Y2 antag 1.3, NPY Y1 blocker 0.2, NPY-Y2 PAM-ag 3.8 and NPY1 pot ag -2.1.
`COc1ccccc1N(C(=O)c1snc(C(N)=O)c1N)C(C(=O)NC1CCCC1)c1ccco1` (configuration not stated) gave WT yeast gro inh 0.6, RAM network inh 1.6, NPY-Y2 antag 19.6*, NPY Y1 blocker 26.7*, NPY-Y2 PAM-ag -16.3 and NPY1 pot ag -24.0.
`COc1ccc(C2=NN(C(=O)c3cccs3)C(c3ccccc3OC)C2)cc1OC` (configuration not stated) gave WT yeast gro inh 66.8*, RAM network inh 2.4, NPY Y1 blocker -3.5, NPY-Y2 PAM-ag 9.8 and NPY1 pot ag 12.3.
Screening C=CCN(CC=C)C(=S)NC(=O)Cc1cccc2ccccc12 returned WT yeast gro inh 65.3*, RAM network inh 2.4, NPY Y1 blocker 10.8, NPY-Y2 PAM-ag -42.0 and NPY1 pot ag -33.7.
Cc1nc(N)nc(N)c1/C=C/C(C)(C)c1ccc(Cl)cc1 was read as WT yeast gro inh 69.2*, RAM network inh 4.3, NPY Y1 blocker 9.0, NPY-Y2 PAM-ag -4.3 and NPY1 pot ag -38.6.
For CCOC(=O)c1c(NC(=O)C2C3C=CC(C3)C2C(=O)O)sc2c1CCCC2 (configuration not stated) the results were WT yeast gro inh -15.7, RAM network inh 1.2, NPY Y1 blocker 1.7, NPY-Y2 PAM-ag -4.8 and NPY1 pot ag 1.9.
Cc1cc(CC(C)C)n(-c2nc3ccccc3c(=O)n2OCc2ccccc2)n1 was read as WT yeast gro inh 65.1*, RAM network inh 9.8*, NPY-Y2 antag 10.4, NPY Y1 blocker 13.0, NPY-Y2 PAM-ag -21.4 and NPY1 pot ag -25.2.
`O=C(O)c1cc(-c2ccc(/C=N/NC(=S)Nc3ccccc3)o2)ccc1Cl` gave WT yeast gro inh 17.2, RAM network inh 5.0, NPY Y1 blocker -5.4, NPY-Y2 PAM-ag 3.0 and NPY1 pot ag 9.0.
Screening CCOC(=O)C1=C(C)N(CCCCCC(=O)O)C(=O)NC1c1ccccc1Cl (configuration not stated) returned WT yeast gro inh 15.0, RAM network inh 3.8, NPY-Y2 antag 2.3, NPY Y1 blocker -5.2, NPY-Y2 PAM-ag 2.3 and NPY1 pot ag -3.7.
COC(=O)c1cn(C(=O)c2ccc(C)cc2C)c2ccccc12 was read as WT yeast gro inh 60.5*, RAM network inh 2.7, NPY Y1 blocker 18.7, NPY-Y2 PAM-ag -6.5 and NPY1 pot ag -5.9.
C/C(=N\NC(=S)NCc1ccccc1)c1cccc(Br)c1 was read as WT yeast gro inh 69.6*, RAM network inh 6.2, NPY Y1 blocker 1.8, NPY-Y2 PAM-ag -10.6 and NPY1 pot ag -20.4.
Screening C=C(C)COc1ccc(-c2n[nH]c(C)c2-c2ccc(Br)cc2)c(O)c1 returned WT yeast gro inh 26.1, RAM network inh 10.4*, NPY-Y2 antag -1.9, NPY Y1 blocker -5.1, NPY-Y2 PAM-ag 11.2 and NPY1 pot ag 23.2.
For Cc1c(C(=O)Nc2ccc3c4c(cccc24)CC3)cccc1[N+](=O)[O-] the results were WT yeast gro inh -2.2, RAM network inh 4.3, NPY-Y2 antag 0.0, NPY Y1 blocker -3.7, NPY-Y2 PAM-ag -5.3 and NPY1 pot ag 12.4.
`Cc1cc(C(=O)Nc2nc(-c3ccccn3)cs2)ccc1[N+](=O)[O-]` gave WT yeast gro inh 62.5*, RAM network inh -0.5, NPY Y1 blocker 10.2, NPY-Y2 PAM-ag -9.6 and NPY1 pot ag -2.4.
CCOC(=O)N1CCN(CC(O)COc2ccc(C)cc2C(C)(C)C)CC1 (configuration not stated) was read as WT yeast gro inh 27.3, RAM network inh 0.7, NPY-Y2 antag 0.5, NPY Y1 blocker -10.8, NPY-Y2 PAM-ag 61.1* and NPY1 pot ag 76.8*.
`CCOC(=O)c1c(NC(=O)c2cccs2)sc(C(=O)N(C)C)c1C` gave WT yeast gro inh 8.5, RAM network inh 0.6, NPY-Y2 antag 1.6, NPY Y1 blocker -2.6, NPY-Y2 PAM-ag -2.6 and NPY1 pot ag -15.5.
Screening CC(C)CCNC(=O)C(c1ccco1)N(Cc1cccs1)C(=O)Cn1nnc2ccccc21 (configuration not stated) returned WT yeast gro inh 2.1, RAM network inh -1.2, NPY-Y2 antag 13.9, NPY Y1 blocker 23.7*, NPY-Y2 PAM-ag -19.2 and NPY1 pot ag -26.0.
For CCN(CC)CCNC(=O)Cc1nn(CC)c(=O)c2ccccc12 the results were WT yeast gro inh -0.6, RAM network inh 0.0, NPY-Y2 antag 2.2, NPY Y1 blocker 4.6, NPY-Y2 PAM-ag -7.1 and NPY1 pot ag -7.3.
